Source: PubChem BioAssay (Broad Institute)
SR-BI DiI-HDL act = activators of SR-BI mediated DiI-HDL uptake, primary screen, ldlA[mSR-BI] CHO cells, DiI fluorescence. actives 0.096% (n = 320,000). 3 h; 100 = double the neutral-control signal. activation, % at 12.5 µM;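 active = mean replicate activation of at least 60% and every replicate at or above 60%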;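 also: 0% = median plate neutral-control signal and 100% = twice that signal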
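Assay system: CHO ldlA[mSR-BI] cells, LDL receptor-null, SR-BI overexpressing; medium: Ham's F12 with 0.5% BSA, HEPES 25 mM, pH 7.4; also added: DiI-HDL 10 µg/mL; timing: 3 h uptake period with compound, 37 °C; signal: DiI fluorescence, bottom read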
CAL PDZ FP-1 = CAL PDZ peptide-binding inhibitors, primary screen, biochemical, fluorescence polarization, Cer-tagged CAL PDZ, HTS; Golgi-associated PDZ and coiled-coil motif-containing protein (Homo sapiens), Q9HD26; purified CAL PDZ, TMR-peptide fluorescence polarization, 1 h; inhibition, % at 20 µM; actives 0.02% (n = 330,000);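 active = highest replicate inhibition of at least 40%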;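 also: plate controls were DMSO neutral control wells for no effect and unlabeled competitor peptide control wells for full effect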
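Material: tagged CAL PDZ domain; buffer or medium: 25 mM sodium phosphate pH 7.4, 150 mM NaCl, TCEP, IgG, Thesit; compound dosing: single point, 20 µM; schedule: 1 h incubation at room temperature before polarization reading; measured by: FP readout, S and P plane fluorescence; read-out basis: percent inhibition from loss of millipolarization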
CAL PDZ FP-2 = untagged CAL PDZ binding inhibitors, primary screen, biochemical, fluorescence polarization, HTS. Golgi-associated PDZ and coiled-coil motif-containing protein (Homo sapiens), Q9HD26. purified CAL PDZ, TMR-peptide fluorescence polarization, 1 h. inhibition, % at 24.9 µM. actives 0.92% (n = 300,000). AID 602252, 2012;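 active = mean inhibition of at least 30% with at least half of replicates also reaching 30%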;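 also: 0% = DMSO neutral control and 100% = excess unlabeled competitor peptide PRC23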
dFosB act-1 = activators of delta FosB homodimer, primary screen, biochemical, fluorescence polarization, TAMRA-CDK5 oligo, single point. activation, % at 25 µM. AID 493131, 2011. actives 0.99% (n = 340,000). Protein FosB (Mus musculus), P13346. purified delta FosB; percent of positive-control signal above neutral wells;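 active = mean activation above about 17%, with every replicate also reaching it, limit read from the data, passing the limit was not always enough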
Target sequence (P13346 whole entry, looked up): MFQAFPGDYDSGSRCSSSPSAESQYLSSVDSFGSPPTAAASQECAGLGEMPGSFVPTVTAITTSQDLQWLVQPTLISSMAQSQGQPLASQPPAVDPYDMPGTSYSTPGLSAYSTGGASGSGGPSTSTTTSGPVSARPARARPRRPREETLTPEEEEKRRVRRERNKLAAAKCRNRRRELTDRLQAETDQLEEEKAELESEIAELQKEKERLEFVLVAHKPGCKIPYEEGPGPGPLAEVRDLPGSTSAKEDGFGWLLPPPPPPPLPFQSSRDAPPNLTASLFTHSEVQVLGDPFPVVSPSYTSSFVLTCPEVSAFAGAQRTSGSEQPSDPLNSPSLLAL
SR-BI DiI inh = inhibitors of SR-BI mediated HDL lipid uptake, primary screen, ldlA[mSR-BI] cells, fluorescence, single point; actives 0.96% (n = 320,000); AID 488896, 2010; Scavenger receptor class B member 1 (Mus musculus), Q61009; ldlA[mSR-BI] CHO cells, DiI-HDL uptake fluorescence, 3 h; inhibition, % at 12.5 µM;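 active = mean replicate inhibition of at least 70% and a set share of replicates each scoring 70 or more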;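 also: 0% = median of neutral control wells and 100% = median of positive control wells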
dFosB act-2 = activators of mouse delta FosB DNA binding, confirmation, biochemical, fluorescence polarization, TAMRA-CDK5 oligo, cherry-picked samples; shares compounds with dFosB act-1; purified delta FosB; normalised: neutral wells 0, positive control 100; activation, % at 24.9 µM; 2,400 tested, under 10 active;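 active = highest replicate activation at or above 34% and every replicate reaching that threshold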;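 also: higher polarization means more probe DNA bound by delta FosB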
Starred values were filed as active, the others as inactive; x = not tested or not shown. Sampled rows, rich in hits. Any-hit rate of the full collection: about 2.8%.

SMILES | SR-BI DiI-HDL act | CAL PDZ FP-1 | CAL PDZ FP-2 | dFosB act-1 | SR-BI DiI inh | dFosB act-2
CNc1nc(N/N=C/c2cc3c(cc2[N+](=O)[O-])OCO3)nc(Nc2ccccc2)n1 | -87 | -4 | 1 | 55* | 87* | 6
Cn1c(=O)c2c(SCC(=O)Nc3ccccc3F)nc(C3CC3)nc2n(C)c1=O | -12 | 7 | 1 | 24* | 12 | 0
Cc1cc(N2CCN(c3nc(-c4ccc([N+](=O)[O-])cc4)cs3)CC2)c2ccccc2n1 | -48 | -1 | 3 | 26* | 48 | -2
O=C(Cn1nc(C(=O)O)c2ccccc2c1=O)Nc1nc(-c2ccccc2)cs1 | x | x | -8 | 69* | x | -2
O=[N+]([O-])c1ccc(/C=N/Nc2nc(NCc3ccccc3)nc(N3CCOCC3)n2)cc1 | -29 | -5 | -2 | 27* | 29 | 2
O=C(COC(=O)c1cc(=O)[nH]c2ccccc12)Nc1ccc(Cl)cn1 | 20 | -3 | 1 | 19* | -20 | 1
Nc1nc(-c2ccc([N+](=O)[O-])cc2)c(C(=O)Nc2ccc(Cl)cc2)s1 | x | 0 | 4 | 2 | x | x
CC(=O)c1c(C)[nH]c(C(=O)OCC(=O)Nc2ccc(Cl)c(S(=O)(=O)N(C)C)c2)c1C | x | -4 | 6 | -18 | x | x
O=C(NCc1ccc2c(c1)OCO2)c1ccc2c(=O)n(C3CCCC3)c(=O)[nH]c2c1 | -21 | -4 | -3 | 40* | 21 | -4
CC(=O)Nc1ccc2nc(NC(=O)c3cccs3)sc2c1 | -6 | -4 | -6 | 22* | 6 | -2
Cn1cc(Cl)c(C(=O)Nc2nc3ccc(Cl)cc3s2)n1 | -25 | -3 | -3 | 24* | 25 | -2
COc1cc(/C=C/c2nc(N)nc(-c3ccccc3O)n2)cc(OC)c1OC | -16 | -2 | 0 | 34* | 16 | 3
O=C(Nc1ccccc1)C1=C[C@@H](c2ccc(C(F)(F)F)cc2)C[C@@H](OCCCCO)O1 | -25 | -3 | 2 | 2 | 25 | x
CCc1cccc2c(C(=O)COC(=O)c3ccc(O)cc3)c[nH]c12 | -38 | -1 | 18 | 36* | 38 | 4
Cc1ccnc(NC(=O)c2cccc(OC(F)F)c2)n1 | x | -2 | 0 | 10 | x | x
CC(C)(C)c1ccc(C(=O)Nc2ccc3c(c2)C(=O)NC3=O)cc1 | -12 | 0 | x | 3 | 12 | x
Cc1ccc(NC(=O)c2ccccc2Cl)c(Cl)c1 | -23 | -2 | 3 | 5 | 23 | x
COc1ccc2[nH]c3c(c2c1)CCN1C(=O)C(CC(=O)NCCCn2ccnc2)C[C@H](C(=O)N2CCOCC2)[C@@]31C (stereo partly drawn) | 0 | 0 | -5 | -8 | 0 | x
COc1cc(/C=N\NC(=O)c2ccc(C)nc2)ccc1OC(=O)c1ccc2c(c1)OCO2 | -36 | 1 | 4 | 139* | 36 | 7
O=C(Nc1cccc2c1CCCC2)C1CCCN(S(=O)(=O)c2cccc3nonc23)C1 (stereo not drawn) | -18 | 0 | -2 | 24* | 18 | 4
COc1cccc(/C=N/NC(=O)c2ccc(=O)[nH]n2)c1O | x | -3 | -2 | -4 | x | x
C/C(=N\Nc1cc(C)nc(NCc2ccccc2)n1)c1ccc([N+](=O)[O-])cc1 | -86 | 2 | 1 | 30* | 86* | 1
O=C(CSc1ccccc1)Nc1ccc2sccc2c1 | 0 | -1 | x | -5 | 0 | x
O=C(COC(=O)CC1CC2CCC1C2)Nc1ccccc1[N+](=O)[O-] (stereo not drawn) | 8 | 1 | -3 | -3 | -8 | x
COc1ccccc1NS(=O)(=O)c1cccc(NC(=O)c2[nH]c(C)c(C(C)=O)c2C)c1 | x | -2 | -6 | -24 | x | x
SMILES | SR-BI DiI-HDL act | CAL PDZ FP-1 | CAL PDZ FP-2 | dFosB act-1 | SR-BI DiI inh | dFosB act-2
COc1ccc(NC(=O)NNC(=O)COc2ccc(Cl)cc2C)cc1OC | 9 | -1 | -2 | 45* | -9 | 4
Cc1cccn2c(=O)c(/C=N/O)c(Nc3ccccc3F)nc12 | 6 | -1 | -5 | 20* | -6 | 1
Cc1cc2cc(CNC(=O)c3ccc(S(=O)(=O)N4CCCCC4)cc3)ccc2n1C | -33 | 0 | x | 33* | 33 | 2
CC[C@H](C)[C@H](NC(=O)c1ccccc1)C(=O)Nc1ccc(S(=O)(=O)Nc2cc(C)nc(C)n2)cc1 | 16 | -1 | 8 | -6 | -16 | x
NC(=O)CSc1nc2c(sc3ccccc32)c(=O)n1CCCC(=O)NCC1CCCO1 (stereo not drawn) | 0 | -3 | -5 | -7 | 0 | x
O=C(N/N=C/c1ccncc1)c1cccc(S(=O)(=O)Nc2ccc(Cl)cc2)c1 | x | -6 | -5 | 45* | x | -1
O=C(c1ccc(Cn2c(=S)[nH]c3ccc(Br)cc3c2=O)cc1)N1CCN(C2CCCCC2)CC1 | -50 | -1 | 29 | 31* | 50 | 5
Nc1c(C(=O)NCc2ccco2)nnn1CC(=O)Nc1ccc2c(c1)OCO2 | x | -2 | x | -1 | x | x
CCOCCCNC(=O)/C(C#N)=C/c1ccc([N+](=O)[O-])o1 | 47 | 0 | 1 | 4 | -47 | x
COc1ccc(C)cc1Nc1n[n+](-c2ccccc2)c(-c2ccc(NC(C)=O)cc2)s1 | -9 | 0 | -1 | -1 | 9 | x
C[C@H](NC(=O)OCc1ccccc1)C(=O)NNC(=O)[C@H](Cc1ccccc1)NC(=O)OC(C)(C)C | 0 | 0 | -2 | 27* | 0 | 2
CN1/C(=C\C(=O)COC(=O)CNC(=O)c2ccc3ccccc3c2)C(C)(C)c2ccccc21 | 28 | 0 | 2 | 34* | -28 | 1
Cc1ccc(CCNC(=O)C2CCCN(S(=O)(=O)c3cccc4nsnc34)C2)cc1 (stereo not drawn) | -38 | -1 | -2 | 47* | 38 | 3
COc1ccc(/C=C/C(=O)OCC(=O)Nc2ccc3c(c2)OCO3)cc1 | 15 | 0 | 8 | 28* | -15 | -9
CCc1ccc(C(=O)NC(=S)NCc2cccnc2)cc1 | 15 | -2 | -3 | -10 | -15 | x
COc1ccc(/C=C/c2nc3ccccc3n2Cc2ccccc2OC)cc1 | -50 | 0 | -5 | 25* | 50 | 1
CCCn1c(SCC(=O)NCC(=O)Nc2ccc(F)c(F)c2F)nc2ccccc2c1=O | 8 | 0 | 7 | 26* | -8 | 2
O=c1[nH]c2cc([N+](=O)[O-])ccc2c2ccccc12 | -5 | -1 | -3 | 2 | 5 | x
